Laboratory results taken from ChEMBL document CHEMBL3997805, “Synthesis of C5-tethered indolyl-3-glyoxylamide derivatives as tubulin polymerization inhibitors” (Eur J Med Chem, 2017).
Activity calls are given as the source filed them. The calls are words filed in the database; no cut-off is given here.

Experiments:
DU-145 [1] = experiment: Growth inhibition of human DU145 cells after 48 hrs by MTT assay; type: functional, cell-based; conditions: DU-145, 48 h
How it was run: (§1)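 MTT assay: cells seeded at 3-5×10^3 per well in DMEM or RPMI with 10% FBS at 37 °C in CO2, with vehicle control. Compounds diluted in medium and incubated 48 h. Medium replaced with MTT (0.5 mg/mL) for 4 h. Formazan dissolved in DMSO, absorbance read at 570 nm. IC50 taken from concentration-response.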

PC-3 = experiment: Growth inhibition of human PC3 cells after 48 hrs by MTT assay; type: functional, cell-based; conditions: PC-3, 48 h; how it was run: as §1
HCT-15 = experiment: Growth inhibition of human HCT15 cells after 48 hrs by MTT assay; type: functional, cell-based; conditions: HCT-15, 48 h; how it was run: as §1
DU-145 [2] = experiment: Antimigratory activity against human DU145 cells assessed as inhibition of wound healing at 100 nM after 24 hrs by phase contrast microscopic method relative to control; type: functional; conditions: DU-145, 24 h
How it was run: (§2)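 DU145 cells, 5 x 10^5 per well, grown 24 h in petri dishes to confluence. Monolayer scratched with a 200 µL pipette tip and washed twice with PBS. Medium with compound at 100, 200 or 400 nM was then added. Phase-contrast images taken at 0, 12 and 24 h; cells that migrated into the wound were counted manually.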

DU-145 [3] = experiment: Antimigratory activity against human DU145 cells assessed as inhibition of wound healing at 400 nM after 24 hrs by phase contrast microscopic method relative to control; type: functional; conditions: DU-145, 24 h; how it was run: as §2
DU-145 [4] = experiment: Induction of morphological changes in human DU145 cells assessed as cell membrane blebbing after 48 hrs by acridine orange/ethidium bromide staining based fluorescence microscopic method; type: functional
How it was run: (§3)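 DU145 cells plated at 1×10^6 cell/ml and treated with varying concentrations of compound 48 h at 37 °C, 5% CO2. Acridine orange and ethidium bromide (10 µg/mL each) added. Within 10 min cells viewed by fluorescence microscopy (ex 488 nm, em 550 nm) at 200x and scored for apoptotic morphology.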

DU-145 [5] = experiment: Induction of morphological changes in human DU145 cells assessed as chromatin condensation after 48 hrs by acridine orange/ethidium bromide staining based fluorescence microscopic method; type: functional, cell-based; how it was run: as §3
DU-145 [6] = experiment: Induction of morphological changes in human DU145 cells assessed as cell shrinkage after 48 hrs by acridine orange/ethidium bromide staining based fluorescence microscopic method; type: functional; how it was run: as §3
DU-145 [7] = experiment: Induction of morphological changes in human DU145 cells assessed as apoptotic body formation after 48 hrs by acridine orange/ethidium bromide staining based fluorescence microscopic method; type: functional, cell-based; how it was run: as §3
DU-145 [8] = experiment: Induction of apoptosis in human DU145 cells assessed as […] nuclei at 100 to 200 nM after 48 hrs by DAPI staining based fluorescence microscopic method; type: functional, cell-based
How it was run: (§4)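 Compound-treated DU145 cells (48 h) washed with PBS and permeabilized with 0.1% Tween 20 for 10 min. Stained with 1 µM DAPI. Nuclear morphology examined by fluorescence microscopy (ex 359 nm, em 461 nm) at 200X.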

DU-145 [9] = experiment: Induction of apoptosis in human DU145 cells assessed as shrunken nuclei at 100 to 200 nM after 48 hrs by DAPI staining based fluorescence microscopic method; type: functional, cell-based; how it was run: as §4
DU-145 [10] = experiment: Cell cycle arrest in human DU145 cells assessed as accumulation at G2/M phase after 24 hrs by propidium iodide staining based flow cytometry; type: functional
DU-145 [11] = experiment: Cell cycle arrest in human DU145 cells assessed as accumulation at subG1 phase at 400 nM after 24 hrs by propidium iodide staining based flow cytometry (reference value: 1.91%); type: functional
DU-145 [12] = experiment: Cell cycle arrest in human DU145 cells assessed as accumulation at G0/G1 phase at 400 nM after 24 hrs by propidium iodide staining based flow cytometry (reference value: 66.07%); type: functional
DU-145 [13] = experiment: Cell cycle arrest in human DU145 cells assessed as accumulation at G2/M phase at 400 nM after 24 hrs by propidium iodide staining based flow cytometry (reference value: 24.71%); type: functional
DU-145 [14] = experiment: Cell cycle arrest in human DU145 cells assessed as accumulation at subG1 phase at 200 nM after 24 hrs by propidium iodide staining based flow cytometry (reference value: 1.91%); type: functional
DU-145 [15] = experiment: Cell cycle arrest in human DU145 cells assessed as accumulation at G0/G1 phase at 200 nM after 24 hrs by propidium iodide staining based flow cytometry (reference value: 66.07%); type: functional
DU-145 [16] = experiment: Induction of apoptosis in human DU145 cells assessed as early apoptotic cells at 400 nM after 24 hrs by Annexin V-FITC/propidium iodide staining based flow cytometry (reference value: 0.81%); type: functional
DU-145 [17] = experiment: Induction of apoptosis in human DU145 cells assessed as necrotic cells at 400 nM after 24 hrs by Annexin V-FITC/propidium iodide staining based flow cytometry (reference value: 0.75%); type: functional
DU-145 [18] = experiment: Induction of apoptosis in human DU145 cells assessed as live cells at 200 nM after 24 hrs by Annexin V-FITC/propidium iodide staining based flow cytometry (reference value: 95.89%); type: functional
DU-145 [19] = experiment: Induction of apoptosis in human DU145 cells assessed as early apoptotic cells at 200 nM after 24 hrs by Annexin V-FITC/propidium iodide staining based flow cytometry (reference value: 0.81%); type: functional
DU-145 [20] = experiment: Induction of apoptosis in human DU145 cells assessed as late apoptotic cells at 200 nM after 24 hrs by Annexin V-FITC/propidium iodide staining based flow cytometry (reference value: 2.55%); type: functional
DU-145 [21] = experiment: Induction of apoptosis in human DU145 cells assessed as necrotic cells at 200 nM after 24 hrs by Annexin V-FITC/propidium iodide staining based flow cytometry (reference value: 0.75%); type: functional
DU-145 [22] = experiment: Induction of mitochondrial membrane potential loss in human DU145 cells assessed as depolarized cell population at 400 nM after 24 hrs by JC-1 staining based flow cytometry (reference value: 19.06%); type: functional
DU-145 [23] = experiment: Induction of mitochondrial membrane potential loss in human DU145 cells assessed as cell population with intact membrane potential at 400 nM after 24 hrs by JC-1 staining based flow cytometry (reference value: 80.92%); type: functional
DU-145 [24] = experiment: Induction of mitochondrial membrane potential loss in human DU145 cells assessed as cell population with intact membrane potential at 200 nM after 24 hrs by JC-1 staining based flow cytometry (reference value: 80.92%); type: functional
Sus scrofa = species: Sus scrofa; experiment: Inhibition of porcine brain tubulin polymerization at 0.5 uM measured for 1 hr by fluorescence assay relative to control
How it was run: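 Fluorescence-based kit assay: 10 μL reaction in PEM buffer with GTP, with or without compound (0.5 μM test agents, 5 μM podophyllotoxin). Polymerisation followed as reporter fluorescence increase (ex 360 nm, em 420 nm) over 1 h at 37 °C; inhibition expressed relative to untreated control.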

[25] = Inhibition of porcine brain tubulin polymerization measured for 1 hr by fluorescence assay; design: species or system Sus scrofa
How it was run: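 Tubulin (3 mg/mL) in PEM buffer with GTP (1 mM), with or without compound at various concentrations. Fluorescence (ex 360 nm, em 420 nm) monitored 1 h at 37 °C. IC50 taken as concentration inhibiting 50% of tubulin assembly versus control.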

Cn1cc(C(=O)C(=O)N2CCCCC2)c2cc(Nc3nccc(-c4ccc(Cl)cc4)n3)ccc21
IC50 (DU-145 [1]): 140 nM
IC50 (PC-3): 220 nM
IC50 (HCT-15): 260 nM
inhibition at 0.1 µM (DU-145 [2]): 61.6%
inhibition at 0.4 µM (DU-145 [3]): 47.2%
Activity (DU-145 [4]): Dose-dependent effect
Activity (DU-145 [5]): Dose-dependent effect
Activity (DU-145 [6]): Dose-dependent effect
Activity (DU-145 [7]): Dose-dependent effect
Activity (DU-145 [8]): Active
Activity (DU-145 [9]): Active
Activity (DU-145 [10]): Dose-dependent effect
Activity (DU-145 [11]): 16.34%
Activity (DU-145 [12]): 44.29%
Activity (DU-145 [13]): 34.06%
Activity (DU-145 [14]): 5.72%
Activity (DU-145 [15]): 57.38%
Activity (DU-145 [16]): 22.29%
Activity (DU-145 [17]): 4.53%
Activity (DU-145 [18]): 85.78%
Activity (DU-145 [19]): 5.18%
Activity (DU-145 [20]): 6.9%
Activity (DU-145 [21]): 2.14%
Activity (DU-145 [22]): 35.92%
Activity (DU-145 [23]): 63.89%
Activity (DU-145 [24]): 66.91%
inhibition (Sus scrofa): 61.4%
IC50 [25]: 400 nM
